Laboratory results: article PMC3810942 (FEBS letters, 2013)
pIC50, pKd, pKi: −log10 of the molar value. “Also recorded” adds a separate entry of the source.

Experiments:
Trypsin = target: T1, Trypsin (Bos taurus, UniProt P00760); assay: Selectivity assay with trypsin; format: biochemical
T1 sequence (P00760 24-246): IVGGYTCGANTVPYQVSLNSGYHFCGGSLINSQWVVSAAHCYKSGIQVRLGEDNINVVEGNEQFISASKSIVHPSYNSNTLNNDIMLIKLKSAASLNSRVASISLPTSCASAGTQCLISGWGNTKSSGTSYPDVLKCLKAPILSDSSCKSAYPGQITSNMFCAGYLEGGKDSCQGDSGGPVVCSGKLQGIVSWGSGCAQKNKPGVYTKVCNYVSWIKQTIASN
How it was run: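 TPCK-treated trypsin was exposed to increasing compound at 21°C in 25 mM HEPES with 1 mM CaCl₂. Substrate hydrolysis was tracked as fluorescence increase (ex 496/em 523 nm). Rates were normalized to the no-inhibitor rate and expressed as % activity.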

AVP-pVIc complexes [1] = target: T2, AVP-pVIc complexes (Human adenovirus C serotype 2, UniProt P03252); assay: Inhibition of AVP-pVIc complexes, fluorogenic substrate assay; format: biochemical, adenovirus serotype 2
Papain = target: T3, Papain (Carica papaya, UniProt P00784); assay: Selectivity assay with papain; format: biochemical
T3 sequence (P00784 134-345): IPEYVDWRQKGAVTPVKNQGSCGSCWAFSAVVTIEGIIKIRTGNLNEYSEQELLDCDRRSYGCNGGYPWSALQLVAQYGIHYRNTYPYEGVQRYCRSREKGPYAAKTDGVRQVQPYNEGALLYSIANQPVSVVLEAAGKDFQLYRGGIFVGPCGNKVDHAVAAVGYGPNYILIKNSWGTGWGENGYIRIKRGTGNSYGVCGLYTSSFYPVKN
How it was run: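 Papain was incubated with increasing compound for 10 min at 21°C in 25 mM sodium acetate with 1 mM DTT. Hydrolysis of the fluorogenic substrate was followed over time (ex 496/em 523 nm). Rates were normalized to the rate without inhibitor and reported as % activity.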

[2] = test system: AVP and AVP-pVIc complexes; assay: Coarse screening of structural derivatives for enzyme inhibitors; format: biochemical, adenovirus serotype 2; conditions: 40 μM compound, 150 mM NaCl, 0.3 μM enzyme
How it was run: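 AVP (adenovirus type 2, E. coli-expressed) or AVP-pVIc complexes (75 μM each, overnight at 4°C with 20 mM β-mercaptoethanol) were pre-incubated 9 min at 21°C with compound from 10 mM DMSO stock. Buffer was 20 mM Tris-HCl pH 8, 0.025% DDM, 0.1 mM DTT. For AVP, 40 μM pVIc was then added for 9 min more. Initial rates with 5 μM (Cbz-Leu-Arg-Gly-Gly-NH)₂-Rhodamine (ex 496/em 523 nm) were normalized to the no-inhibitor rate.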

[3] = target: AVP (adenovirus proteinase) (Human adenovirus C serotype 2, UniProt P03252); assay: Inhibition of AVP; format: biochemical, adenovirus serotype 2
How it was run: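 Purified adenovirus type 2 AVP was pre-incubated 9 min at 21°C with varied compound in 5 mM NaCl, 20 mM Tris-HCl pH 8, 0.025% DDM, 0.1 mM DTT. pVIc was then added to 20 μM for another 9 min. Rates with 5 μM (Cbz-Leu-Arg-Gly-Gly-NH)₂-Rhodamine were read every 10 s (ex 496/em 523 nm). IC50 came from a four-parameter logistic fit of initial rates.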

AVP-pVIc complexes [4] = target: T2, AVP-pVIc complexes; assay: Competitive inhibition of AVP-pVIc complexes; format: biochemical, adenovirus serotype 2
AVP = AVP (Human adenovirus C serotype 2, UniProt P03252); assay: Mixed inhibition of AVP; format: biochemical, adenovirus serotype 2
[5] = target: Adenovirus proteinase (AVP) (Human adenovirus 2) (UniProt P03252); conditions: cited from earlier work
[6] = 20 pM trypsin, 10 min, pH 7.5, 10 μM (Ile-Pro-Arg-NH)2-Rhodamine
[7] = 0.18 μM papain, pH 5, 10 μM (Phe-Arg-NH)2-Rhodamine
[8] = best fitting model, SigmaPlot Kinetic Module
[9] = concentrations 50-fold higher than that inhibiting AVP or AVP-pVIc by more than 90%

T2 sequence (P03252 whole entry, one chain of several): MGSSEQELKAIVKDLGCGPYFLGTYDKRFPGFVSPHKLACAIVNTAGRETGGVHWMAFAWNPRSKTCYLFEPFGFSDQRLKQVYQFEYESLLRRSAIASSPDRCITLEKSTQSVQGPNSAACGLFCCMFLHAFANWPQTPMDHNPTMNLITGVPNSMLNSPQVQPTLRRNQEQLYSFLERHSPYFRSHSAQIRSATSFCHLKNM
Chain of AVP (P03252 whole entry): as the sequence (P03252 whole entry, one chain of several) above
Chain of AVP (adenovirus proteinase) (P03252 whole entry): as the sequence (P03252 whole entry, one chain of several) above
Chain of pVIc (P03274 whole entry, looked up): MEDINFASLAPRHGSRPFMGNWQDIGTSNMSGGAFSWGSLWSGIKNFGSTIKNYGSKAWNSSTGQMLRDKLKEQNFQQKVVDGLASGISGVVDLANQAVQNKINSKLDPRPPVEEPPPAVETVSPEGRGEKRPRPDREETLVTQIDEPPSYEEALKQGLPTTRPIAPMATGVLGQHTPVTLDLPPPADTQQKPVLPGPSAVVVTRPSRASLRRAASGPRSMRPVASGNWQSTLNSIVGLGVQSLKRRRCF
Chain of Adenovirus proteinase (AVP) (Human adenovirus 2) (P03252 whole entry): as the sequence (P03252 whole entry, one chain of several) above

Molecule | Inhibition of trypsin (Trypsin; [6]) | pIC50 (AVP-pVIc complexes [1]) | Inhibition of papain (Papain; [7]) | Inhibition in coarse screen [2] | pIC50 [3] | further results
O=C1CN2CCN(CC2)CC(=O)Nc2ccc(cc2)S(=O)(=O)c2ccc(cc2)NC(=O)CN2CCN(CC2)CC(=O)Nc2ccc(cc2)S(=O)(=O)c2ccc(cc2)N1 [NSC 36806, 2,21-dithia-7,10,13,16,26,29,32,35-octaazaheptacyclo[34.2.2.23,6.210,13.217, 20.222,25.229,32]pentaconta-1(38),3,5,17,19,22,24,36,39,43,45,49-dodecaene-8,15,27,34-tetrone 2,2,21,21-tetraoxide] | did not inhibit | 4.74 | – | – | – | –
CC(C)CCN(CCC(C)C)CC(=O)Nc1ccc(S(=O)(=O)c2ccc(NC(=O)CN(CCC(C)C)CCC(C)C)cc2)cc1 [NSC 37248, 2-[bis(3-methylbutyl)amino]-N-[4-[4-[[2-[bis(3-methylbutyl)amino]acetyl]amino]phenyl]sulfonylphenyl]acetamide] | No Inhibition | 5.68 | No Inhibition | inhibit either the activation of AVP or the activity of AVP-pVIc complexes; also recorded: effective inhibitors | 6.06 | –
O=C(CN(C1CCCCC1)C1CCCCC1)Nc1ccc(S(=O)(=O)c2ccc(NC(=O)CN(C3CCCCC3)C3CCCCC3)cc2)cc1 [NSC 37249, 2-(dicyclohexylamino)-N-[4-[4-[[2-(dicyclohexylamino)acetyl]amino]phenyl]sulfonylphenyl]acetamide] | No Inhibition | 6.31 | No Inhibition | inhibit either the activation of AVP or the activity of AVP-pVIc complexes; also recorded: effective inhibitors | 6.85 | pKi (AVP-pVIc complexes [4]; Ki AVP:pVIc, competitive inhibition model, substrate 2.5-20 μM): 6.39; Type of inhibition, AVP-pVIc complexes (AVP-pVIc complexes [4]; [8]): Competitive Inhibition; also recorded: competitive inhibitor; Inhibition of papain (Papain; [9]): did not inhibit; Inhibition of papain (Papain; concentrations up to 50-fold the Ki for AVP): no inhibition was observed; pKi (AVP): 6.82; Type of inhibition, AVP (AVP; [8]): Mixed Inhibition; Inhibition of trypsin (Trypsin; [9]): did not inhibit; Inhibition of trypsin (Trypsin; concentrations up to 18 μM): no inhibition was observed
CC1COCC(C)N1CC(=O)Nc1ccc(S(=O)(=O)c2ccc(NC(=O)CN3C(C)COCC3C)cc2)cc1 (centres unmarked) [NSC 106702, 2-(3,5-dimethylmorpholin-4-yl)-N-[4-[4-[[2-(3,5-dimethylmorpholin-4-yl)acetyl]amino]phenyl]sulfonylphenyl] acetamide] | – | – | – | inhibit either the activation of AVP or the activity of AVP-pVIc complexes | – | –
O=C(Nc1ccc(S(=O)(=O)c2ccc(NC(=O)C(F)(F)N3CCOCC3)cc2)cc1)C(F)(F)N1CCOCC1 [NSC 106721, N-[4-[4-[(2,2-difluoro-2-morpholin-4-ylacetyl)amino]phenyl]sulfonylphenyl]-2,2-difluoro-2-morpholin-4-ylacetamide] | – | – | – | inhibit either the activation of AVP or the activity of AVP-pVIc complexes | – | –
pVIc (from UniProt P03274) | – | – | – | – | – | pKd [5]: 5.36
